According to ChEMBL document CHEMBL1128527, “Modification of receptor selectivity and functional activity in cholecystokinin peptoid ligands” (J Med Chem, 1995):
Each block holds one compound with its values, some of them ahead of it. Calls of active or inactive are those of the source. No cut-off for these calls is given here. Numbered stars: 1 amine (or outer) side, 2 acyl side, 3 side chain; on linkers, the order of the positions; unused ones are H or OH. Square brackets hold non-standard residues; d marks the D form. Side chains are listed from the residue outwards. Peptide text beside a SMILES is read from it. * marks the point of attachment. NMeF = CN[C@@H](Cc1ccccc1)C(=O)O; NH(2-Me-phenyl) = Cc1ccccc1N*; CO = O=C([*:1])[*:2]

Experiments:
[1] = molecular target: T1, Cholecystokinin receptor type A (Homo sapiens, UniProt P32238); test: In vitro displacement of [125I]BH-CCK-8 from cDNA of human Cholecystokinin type A receptor expressed in CHO-K1 cells; type: cell-based
T1 sequence (P32238 whole entry): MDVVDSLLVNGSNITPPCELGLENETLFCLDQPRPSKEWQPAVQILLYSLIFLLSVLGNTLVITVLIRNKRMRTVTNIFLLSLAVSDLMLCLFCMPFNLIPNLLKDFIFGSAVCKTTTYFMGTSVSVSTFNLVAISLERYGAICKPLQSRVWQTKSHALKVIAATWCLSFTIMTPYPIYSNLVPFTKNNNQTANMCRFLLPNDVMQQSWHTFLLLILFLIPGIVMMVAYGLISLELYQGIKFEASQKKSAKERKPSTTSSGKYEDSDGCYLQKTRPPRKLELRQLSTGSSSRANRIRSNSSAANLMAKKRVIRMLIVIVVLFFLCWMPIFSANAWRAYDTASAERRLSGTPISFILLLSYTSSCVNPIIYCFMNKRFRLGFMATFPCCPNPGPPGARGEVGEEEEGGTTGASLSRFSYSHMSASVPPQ

[2] = species on record: Cavia porcellus; test: mCCK-8 contraction induced by 30 uM in vitro, normalized to CCK-8 (1 uM); IA ='inactive'; type: functional
Method in brief: (§1)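 Isolated guinea pig gallbladder. Contraction produced by test compound at 30 μM is expressed relative to CCK-8 (1 μM).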

[3] = molecular target: T2, Gastrin/cholecystokinin type B receptor (Homo sapiens, UniProt P32239)
T2 sequence (P32239 whole entry): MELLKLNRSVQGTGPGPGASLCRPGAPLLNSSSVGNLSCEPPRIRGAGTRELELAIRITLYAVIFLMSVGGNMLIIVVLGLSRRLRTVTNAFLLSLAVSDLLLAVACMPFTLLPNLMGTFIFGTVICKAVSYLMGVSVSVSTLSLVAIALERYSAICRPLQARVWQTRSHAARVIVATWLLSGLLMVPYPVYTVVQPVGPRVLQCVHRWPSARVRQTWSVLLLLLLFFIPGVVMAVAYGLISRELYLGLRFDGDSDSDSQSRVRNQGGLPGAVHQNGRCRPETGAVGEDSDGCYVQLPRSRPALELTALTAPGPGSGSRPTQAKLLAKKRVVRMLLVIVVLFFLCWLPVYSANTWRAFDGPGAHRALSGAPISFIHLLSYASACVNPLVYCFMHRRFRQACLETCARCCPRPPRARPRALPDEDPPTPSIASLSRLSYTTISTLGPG

[4] = species on record: Cavia porcellus; test: In vitro concentration required to induce contraction of isolated GPGB; type: functional
Method in brief: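 Isolated guinea pig gallbladder contraction. pEC50 (−log EC50 ± SD) assayed in triplicate.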

[5] = tested on: Rattus norvegicus; test: Compound was evaluated for the dose(ip) required to achieve half-maximal inhibition of feeding at 30 min in rats; type: functional; conditions: 0.5 h
Method in brief: (§2)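 Male Long-Evans rats (225–300 g) conditioned 2 weeks to a liquid diet. Animals fasted 100 min, then given test compound ip in propylene glycol (1 mL/kg) followed at once by an oral saline preload (8 mL/kg). Diet offered 20 min later and intake measured at 30 min. ED50 is the dose giving half-maximal inhibition; 8–10 rats per dose, normalized to each rat's pretreatment-day response.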

[6] = tested on: Rattus norvegicus; test: Compound was evaluated for the maximal reduction in feeding achieved at 1 uM/kg dose(ip); type: functional
Method in brief: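 Conditioned male Long-Evans rats fasted 100 min, dosed ip at 1 μmol/kg in propylene glycol (1 mL/kg), then given an oral saline preload (0.9%, 8 mL/kg). Liquid diet offered 20 min later. Maximal reduction of feeding is the mean of 8–10 animals, normalized to the vehicle pretreatment-day intake.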

[7] = molecular target: T1, Cholecystokinin receptor type A; test: Compound was evaluated for the [Ca2+] mobilization innstably transfected CHO-K1 cell lines expressing human Cholecystokinin type A receptor; type: cell-based
[8] = molecular target: T3, Cholecystokinin receptor type A (Cavia porcellus) (UniProt Q63931); test: The compound was evaluated for the contraction as % of CCK-8 maximum against Cholecystokinin type A receptor in guinea pig gallbladder
T3 sequence (whole entry): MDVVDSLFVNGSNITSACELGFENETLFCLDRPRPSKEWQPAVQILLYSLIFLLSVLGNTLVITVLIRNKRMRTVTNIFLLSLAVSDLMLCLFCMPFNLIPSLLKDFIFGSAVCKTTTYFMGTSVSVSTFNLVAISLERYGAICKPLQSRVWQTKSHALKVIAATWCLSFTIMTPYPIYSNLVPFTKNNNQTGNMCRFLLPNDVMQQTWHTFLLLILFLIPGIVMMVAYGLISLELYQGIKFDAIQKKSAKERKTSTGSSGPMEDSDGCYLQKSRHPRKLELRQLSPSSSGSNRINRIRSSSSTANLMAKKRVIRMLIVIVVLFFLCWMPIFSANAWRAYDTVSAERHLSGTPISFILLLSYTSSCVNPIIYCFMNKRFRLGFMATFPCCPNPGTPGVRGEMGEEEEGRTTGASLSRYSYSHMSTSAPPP

[9] = species on record: Cavia porcellus; test: mCCK-8 contraction induced by 30 uM in vitro, normalized to CCK-8 (1 uM); type: functional; method in brief: as §1
[10] = tested on: Rattus norvegicus; test: The compound was evaluated for the dose(ip) required to achieve half-maximal inhibition of feeding at 30 min in rats; type: functional; conditions: 0.5 h; method in brief: as §2
[11] = tested on: Rattus norvegicus; test: The compound was evaluated for the maximal reduction in feeding achieved at 1 uM/kg dose(ip); type: functional; conditions: in the assay text read “0.5 umol/kg” for “1 uM/kg”
[12] = molecular target: T2, Gastrin/cholecystokinin type B receptor; test: Compound was evaluated for the [Ca2+] mobilization innstably transfected CHO-K1 cell lines expressing human Cholecystokinin type B receptor; type: cell-based
[13] = tested on: Rattus norvegicus; test: Compound was evaluated for the dose(ip) required to achieve half-maximal inhibition of feeding at 30 min in rats.; type: functional; conditions: 0.5 h; method in brief: as §2
[14] = molecular target: T4, Gastrin/cholecystokinin type B receptor (Homo sapiens) (UniProt P32239)
T4 sequence (whole entry): T2 sequence (P32239 whole entry)

[15] = species on record: Cavia porcellus; test: The compound was evaluated for contraction as % of CCK-8 maximum against Cholecystokinin type A receptor in guinea pig gallbladder
[16] = species on record: Cavia porcellus; test: mCCK-8 contraction induced by 30 uM in vitro, normalized to CCK-8 (1 uM); IA = 'inactive'; type: functional; method in brief: as §1
[17] = species on record: Cavia porcellus; test: The compound was evaluated for the pKB, single dose pA2 against Cholecystokinin type A receptor in guinea pig gallbladder; type: functional
Method in brief: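 Isolated guinea pig gallbladder. Antagonism against CCK-8 is expressed as pKB, a single-dose pA2.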

- IC50 [1]: 724 nM
- IC50 [3]: 7080 nM
SMILES: Cc1ccccc1NC(=O)NCCCC[C@@H](CNC(=O)CCC(=O)O)NC(=O)[C@](C)(Cc1c[nH]c2ccccc12)NC(=O)OC1C2CC3CC(C2)CC1C3 (stereo not given in full)
- Activity [2]: inactive

- IC50 [1]: 20 nM
- EC50 [4]: 1.58 nM
- EC50 [7]: 3.98 nM
- contraction, % of CCK-8 max [8]: 105%
SMILES: CC(=O)N[C@@H](Cc1c[nH]c2ccccc12)C(=O)N[C@@H](CCCCNC(=O)Nc1ccccc1C)C(=O)N[C@@H](CC(=O)O)C(=O)N(C)[C@@H](Cc1ccccc1)C(N)=O (Ac-WK([CO-NH(2-Me-phenyl)])D[NMeF]-NH2)
- ED50 [5]: 0.01 µmol/kg
- max inhibition [6]: 67%

SMILES: CSCC[C@H](NC(=O)[C@H](Cc1ccc(OS(=O)(=O)O)cc1)NC(=O)[C@@H](N)CC(=O)O)C(=O)NCC(=O)N[C@@H](Cc1c[nH]c2ccccc12)C(=O)N[C@@H](CCSC)C(=O)N[C@@H](CC(=O)O)C(=O)N[C@@H](Cc1ccccc1)C(N)=O [SINCALIDE]
- Activity [9]: 100%
- ED50 [10]: 0.027 µmol/kg
- max inhibition [11]: 95%

SMILES: C[C@](Cc1c[nH]c2ccccc12)(NC(=O)OC1[C@H]2C[C@@H]3C[C@@H](C[C@H]1C3)C2)C(=O)NC[C@H](NC(=O)CCC(=O)O)c1ccccc1 (stereo not given in full) [CI-988]
- Activity [9]: 24%

- EC50 [12]: 2510 nM
- IC50 [1]: 12 nM
- EC50 [4]: 27.5 nM
- EC50 [7]: 3.16 nM
- IC50 [3]: 20 nM
- pKB [14]: 7.7
SMILES: Cc1ccccc1NC(=O)NCCCC[C@H](CNC(=O)[C@@](C)(Cc1c[nH]c2ccccc12)NC(=O)OC1C2CC3CC(C2)CC1C3)NC(=O)CCC(=O)O (stereo not given in full)
- ED50 [13]: 0.03 µmol/kg
- Max inhibition [6]: 59%
- contraction, % of CCK-8 max [15]: 72%

- IC50 [1]: 229 nM
- EC50 [4]: 832 nM
- IC50 [3]: 178 nM
SMILES: Cc1ccccc1NC(=O)NCCCC[C@H](CNC(=O)[C@](C)(Cc1c[nH]c2ccccc12)NC(=O)OC1C2CC3CC(C2)CC1C3)NC(=O)CCC(=O)O (stereo not given in full)
- contraction, % of CCK-8 max [15]: 83%

- IC50 [1]: 60.3 nM
- IC50 [3]: 224 nM
SMILES: Cc1ccccc1NC(=O)NCCCC[C@@H](CNC(=O)CCC(=O)O)NC(=O)[C@@](C)(Cc1c[nH]c2ccccc12)NC(=O)OC1C2CC3CC(C2)CC1C3 (stereo not given in full)
- Activity [16]: inactive
- pKB [17]: 7
